Our source for the IC50 values is paper PMC11796557 (RSC Advances, 2025).

Usually IC50 stands for the concentration needed to halve the response being measured.

Type in all cases: cell-based
The subject of one assay is HCT116 (colon carcinoma). The assay is described as follows: MTT anticancer activity. As to conditions: Homo sapiens, HCT-116, 48 h, read-out: IC50 HCT116. Put shortly:
(§1)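 Cells kept in DMEM with 10% FBS, 1% penicillin–streptomycin and 1% L-glutamine at 37 °C, 5% CO₂. They were seeded at 10 000 per well and attached for 24 h, then exposed to varying concentrations (from a 10 mM DMSO stock) for 48 h. MTT (5 mg mL⁻¹) was added for 4 h, formazan dissolved in DMSO, and A570 read. IC50 was calculated. DMSO served as vehicle control and cisplatin or doxorubicin as positive control. Values are mean ± SD of three independent experiments (n = 9).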

In a further assay the test system is A549 (lung carcinoma). The assay can be described thus: MTT anticancer activity. Particulars: Homo sapiens, A549, 48 h, read-out: IC50 A549. In a few lines: as §1
Another assay concerns PC3 (prostate carcinoma). The assay can be described thus: MTT anticancer activity. As to conditions: Homo sapiens, 48 h, read-out: IC50 PC3. Put shortly:
as §1

For the next assay, the system named is MCF-7 (breast carcinoma). The assay is described as follows: MTT anticancer activity. Particulars: Homo sapiens, MCF7, 48 h, read-out: IC50 MCF-7. Put shortly:
as §1

For another assay, the system named is normal fibroblasts. The assay is described as follows: MTT cytotoxicity assay, normal fibroblasts. As to conditions: Fibroblast, 48 h, read-out: IC50 Fibroblasts. Put shortly: as §1

Molecules are shown by their SMILES.

For the compound `O=C1CCCc2c1c(O)cc(=O)n2-c1ccccc1` [Compound 3a, 4-Hydroxy-1-phenyl-7,8-dihydroquinoline-2,5(1H,6H)-dione], the IC50 in the assay on HCT116 (colon carcinoma) is 148 µM; in the assay on A549 (lung carcinoma) it was 189 µM; in the assay on PC3 (prostate carcinoma), 151 µM; in the assay on MCF-7 (breast carcinoma), 189 µM; in the assay on normal fibroblasts it was above 500 µM.
With `COc1ccc(-n2c3c(c(O)cc2=O)C(=O)CC(C)(C)C3)cc1` [Compound 3i, 4-Hydroxy-1-(4-methoxyphenyl)-7,7-dimethyl-7,8-dihydroquinoline-2,5(1H,6H)-dione], the IC50 in the assay with HCT116 (colon carcinoma) was 33.4 µM; with A549 (lung carcinoma), 73 µM; in the assay with PC3 (prostate carcinoma) it was 34.1 µM; in the assay on MCF-7 (breast carcinoma) it was 50.1 µM; in the assay on normal fibroblasts, above 500 µM.
In the same order, the values of `COc1ccccc1-n1c2c(c(O)cc1=O)C(=O)CC(C)(C)C2` [Compound 3j, 4-Hydroxy-1-(2-methoxyphenyl)-7,7-dimethyl-7,8-dihydroquinoline-2,5(1H,6H)-dione] are 38.2 µM, 78.8 µM, 43.6 µM, 81.4 µM and above 500 µM.
With `O=C1CCCc2c1c(O)cc(=O)n2-c1ccc(F)cc1` [Compound 3d, 1-(4-Fluorophenyl)-4-hydroxy-7,8-dihydroquinoline-2,5(1H,6H)-dione], the IC50 was 46.5 µM in the assay with HCT116 (colon carcinoma); 98.5 µM in the assay with A549 (lung carcinoma); 65.9 µM in the assay with PC3 (prostate carcinoma); 34.2 µM in the assay on MCF-7 (breast carcinoma); above 500 µM in the assay on normal fibroblasts.
In the same order, the values of `CC1(C)CC(=O)c2c(O)cc(=O)n(-c3ccccc3)c2C1` [Compound 3f, 4-Hydroxy-7,7-dimethyl-1-phenyl-7,8-dihydroquinoline-2,5(1H,6H)-dione] are 118 µM, 127 µM, 95.5 µM, 70.6 µM and above 500 µM.
In the same order, the values of `O=C1CCCc2c1c(O)cc(=O)n2-c1ccc(Cl)cc1` [Compound 3c, 1-(4-Chlorophenyl)-4-hydroxy-7,8-dihydroquinoline-2,5(1H,6H)-dione] are 139 µM, 257 µM, 251 µM, 261 µM and above 500 µM.
The like results for `COc1ccccc1-n1c2c(c(O)cc1=O)C(=O)CCC2` [Compound 3e, 4-Hydroxy-1-(2-methoxyphenyl)-7,8-dihydroquinoline-2,5(1H,6H)-dione] were, in that order, 29.5 µM, 67 µM, 45 µM, 62.6 µM and above 500 µM.
On to `CC1(C)CC(=O)c2c(O)cc(=O)n(Cc3ccccc3)c2C1` [Compound 3g, 1-Benzyl-4-hydroxy-7,7-dimethyl-7,8-dihydroquinoline-2,5(1H,6H)-dione], for which the IC50 in the assay with HCT116 (colon carcinoma) was 18.4 µM; in the assay with A549 (lung carcinoma) it was 32.4 µM; with PC3 (prostate carcinoma) it was 29.1 µM; in the assay on MCF-7 (breast carcinoma) it was 26.9 µM; in the assay with normal fibroblasts, above 500 µM.
In the same order, the values of `CC1(C)CC(=O)c2c(O)cc(=O)n(-c3ccc(F)cc3)c2C1` [Compound 3h, 1-(4-Fluorophenyl)-4-hydroxy-7,7-dimethyl-7,8-dihydroquinoline-2,5(1H,6H)-dione] are 28.9 µM, 87.9 µM, 29.3 µM, 32.4 µM and above 500 µM.
The like results for `Cc1ccc(-n2c3c(c(O)cc2=O)C(=O)CCC3)cc1` [Compound 3b, 4-Hydroxy-1-(p-tolyl)-7,8-dihydroquinoline-2,5(1H,6H)-dione] were, in that order, 162 µM, 159 µM, 239 µM, 213 µM and above 500 µM.
For `COc1cccc2c1C(=O)c1c(O)c3c(c(O)c1C2=O)C[C@@](O)(C(=O)CO)C[C@@H]3O[C@H]1C[C@H](N)[C@H](O)[C@H](C)O1` [Doxorubicin, reference compound], the IC50 in the assay with HCT116 (colon carcinoma) turned out to be 5.8 µM; in the assay on MCF-7 (breast carcinoma) it was 2.3 µM.
